Measurements collected from several papers.
Each line is one published result; the experiments were not run side by side.
Read-out: cell growth or viability

Compound	cell line	method	time	IC50
O=C(O)/C=C/c1ccc(O)cc1	A-375	MTT	–	> 50 µM
COc1ccc(-c2cc(=O)c3c(OC)cc(OC)c(-c4c(OC)cc(OC)c5c(=O)cc(-c6ccc(OC)cc6)oc45)c3o2)cc1	HS27	MTT	24 h	> 200 µM
C=CCn1c(-c2ccc(Cl)cc2)nc2ccccc21	MDA-MB-231	MTT	–	73.1 µM
COc1cc(-c2ncn(/C=C\C(=O)OC(C)C)n2)cc(C(F)(F)F)c1	Mono-Mac-1	–	72 h	0.474 µM
Oc1cccc(-c2nc3ccccc3[nH]2)c1	MDA-MB-231	MTT	48 h	> 100 µM
COc1cc(C)cc2oc(-c3cccc(Br)c3)cc(=O)c12	HS27	MTT	24 h	104 µM
c1cnc2c(c1)ccc1cccnc12	BEL-7404	MTT	48 h	> 50 µM
CCOc1cc(-c2nc3ccc(C)cc3[nH]2)ccc1O	MDA-MB-231	MTT	48 h	> 100 µM
COc1cc(C)cc2oc(-c3ccccc3Br)cc(=O)c12	HS27	MTT	24 h	130 µM
C/C=C(/C)C(=O)OC[C@H]1[C@@H](Cc2ccc(F)cc2)CO[C@@H]1c1ccc(F)cc1	rat VSMC	resazurin	48 h	4.7 µM
Cc1ccc2nc(-c3ccccc3Cl)[nH]c2c1	MDA-MB-231	MTT	48 h	64.9 µM
COc1cccc2c1C(=O)c1c(O)c3c(c(O)c1C2=O)C[C@@](O)(C(=O)CO)C[C@@H]3O[C@H]1C[C@H](N)[C@H](O)[C@H](C)O1	LLC-PK11	neutral red	48 h	0.98 µg/mL
Cc1ccc2nc(-c3ccco3)[nH]c2c1	MDA-MB-231	MTT	48 h	> 100 µM
COc1cc(C)c(-c2c(C)cc(OC)c3c(=O)cc(-c4ccc(Br)cc4)oc23)c2oc(-c3ccc(Br)cc3)cc(=O)c12	HS27	MTT	24 h	> 200 µM
COC(=O)CN=c1scc(-c2ccccc2)n1-c1ccc(OC)cc1	Panc 04.03	MTT	72 h	75.2 µM
Cc1ccc2nc(-c3ccc([N+](=O)[O-])cc3)n(Cc3ccccc3Cl)c2c1	MDA-MB-231	MTT	–	28.5 µM
COC(=O)CN=c1scc(-c2ccccc2)n1-c1ccccc1[N+](=O)[O-]	SiHa	MTT	–	6.78 µM
Cc1ccc2c(Cl)cc(Cl)c(O)c2n1	BEL-7404	MTT	48 h	> 100 µM
COc1cc(C)cc2oc(-c3ccc(Br)cc3)cc(=O)c12	HS27	MTT	24 h	> 200 µM
Oc1ccc(Nc2nc(-c3ccc(Cl)cc3)cs2)cc1	FF2441	MTS	72 h	> 100 µM
